From the M2OR odorant receptor database

How the values were obtained:
Conditions in all cases: stereoisomer not certain
[1] = target: T1, OR52I1 (Homo sapiens) (UniProt Q8NGK6)
T1 sequence (whole entry): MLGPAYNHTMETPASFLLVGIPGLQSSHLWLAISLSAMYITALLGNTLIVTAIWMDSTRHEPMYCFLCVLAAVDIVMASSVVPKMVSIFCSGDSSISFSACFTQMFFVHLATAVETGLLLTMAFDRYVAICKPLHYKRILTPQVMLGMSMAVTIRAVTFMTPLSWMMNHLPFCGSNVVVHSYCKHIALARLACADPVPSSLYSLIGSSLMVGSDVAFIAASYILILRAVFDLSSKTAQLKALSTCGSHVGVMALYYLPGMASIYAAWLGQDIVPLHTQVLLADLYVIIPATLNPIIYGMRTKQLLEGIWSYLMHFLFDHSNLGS
Outline: (§1)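 Assay methods differ from source to source, frequently being transient luciferase assays in mammalian cell lines. For each receptor–molecule pair, the label responsive (active) applies when the original authors judged the measured signal statistically different from baseline, and non-responsive (inactive) applies otherwise.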

[2] = target: T2, OR52I2 (Homo sapiens) (UniProt Q8NH67)
T2 sequence (whole entry): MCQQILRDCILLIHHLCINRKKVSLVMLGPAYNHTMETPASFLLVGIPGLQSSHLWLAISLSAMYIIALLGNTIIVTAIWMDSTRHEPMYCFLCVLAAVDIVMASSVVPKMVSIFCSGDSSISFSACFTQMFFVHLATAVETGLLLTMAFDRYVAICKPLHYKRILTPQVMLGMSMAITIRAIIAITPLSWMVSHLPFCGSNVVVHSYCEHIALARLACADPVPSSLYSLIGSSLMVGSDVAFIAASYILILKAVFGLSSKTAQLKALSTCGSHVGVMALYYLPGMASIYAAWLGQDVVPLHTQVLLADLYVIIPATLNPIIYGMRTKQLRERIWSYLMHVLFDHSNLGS
Outline: as §1

[3] = target: OR52J3 (Homo sapiens) (UniProt Q8NH60)
Sequence of OR52J3 (Homo sapiens) (Q8NH60 whole entry): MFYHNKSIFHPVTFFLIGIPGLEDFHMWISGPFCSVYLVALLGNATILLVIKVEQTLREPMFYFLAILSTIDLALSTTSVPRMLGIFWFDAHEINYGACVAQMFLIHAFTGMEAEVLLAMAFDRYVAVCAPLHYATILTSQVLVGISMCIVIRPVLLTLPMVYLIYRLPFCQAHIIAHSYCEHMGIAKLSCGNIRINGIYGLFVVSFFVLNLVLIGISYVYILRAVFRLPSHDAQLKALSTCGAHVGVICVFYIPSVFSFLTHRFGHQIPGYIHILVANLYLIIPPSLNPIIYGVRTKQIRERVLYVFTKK
Outline: as §1

[4] = target: T3, OR52K1 (Homo sapiens) (UniProt Q8NGK4)
T3 sequence (whole entry): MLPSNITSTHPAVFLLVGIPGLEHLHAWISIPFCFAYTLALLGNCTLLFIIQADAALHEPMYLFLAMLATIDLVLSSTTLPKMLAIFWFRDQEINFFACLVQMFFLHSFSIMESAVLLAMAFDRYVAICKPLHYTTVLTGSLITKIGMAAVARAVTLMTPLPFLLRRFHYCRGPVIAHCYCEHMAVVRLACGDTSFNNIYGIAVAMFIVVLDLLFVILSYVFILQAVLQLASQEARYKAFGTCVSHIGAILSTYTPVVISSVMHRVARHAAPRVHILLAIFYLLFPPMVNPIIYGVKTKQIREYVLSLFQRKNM
Outline: as §1

[5] = target: T4, OR52K2 (Homo sapiens) (UniProt Q8NGK3)
T4 sequence (whole entry): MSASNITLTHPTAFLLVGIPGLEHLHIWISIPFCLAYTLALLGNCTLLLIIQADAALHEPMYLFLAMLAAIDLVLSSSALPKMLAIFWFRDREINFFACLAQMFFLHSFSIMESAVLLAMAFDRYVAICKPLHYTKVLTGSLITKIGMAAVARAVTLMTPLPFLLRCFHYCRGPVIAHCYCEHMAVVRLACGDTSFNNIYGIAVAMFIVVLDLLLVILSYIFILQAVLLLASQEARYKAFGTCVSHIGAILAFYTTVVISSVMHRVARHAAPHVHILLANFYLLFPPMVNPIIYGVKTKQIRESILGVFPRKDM
Outline: as §1

[6] = target: T5, OR52L1 (Homo sapiens) (UniProt Q8NGH7)
T5 sequence (whole entry): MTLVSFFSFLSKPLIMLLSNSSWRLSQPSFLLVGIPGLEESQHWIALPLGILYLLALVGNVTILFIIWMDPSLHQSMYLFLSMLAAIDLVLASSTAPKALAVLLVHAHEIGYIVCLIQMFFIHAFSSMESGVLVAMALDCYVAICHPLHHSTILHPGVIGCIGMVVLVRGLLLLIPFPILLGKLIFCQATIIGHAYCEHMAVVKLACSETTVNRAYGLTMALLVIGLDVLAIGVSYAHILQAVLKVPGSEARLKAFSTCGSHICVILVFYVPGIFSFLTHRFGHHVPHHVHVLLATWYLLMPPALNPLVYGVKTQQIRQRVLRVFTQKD
Outline: as §1

[7] = target: T6, OR52M1 (Homo sapiens) (UniProt Q8NGK5)
T6 sequence (whole entry): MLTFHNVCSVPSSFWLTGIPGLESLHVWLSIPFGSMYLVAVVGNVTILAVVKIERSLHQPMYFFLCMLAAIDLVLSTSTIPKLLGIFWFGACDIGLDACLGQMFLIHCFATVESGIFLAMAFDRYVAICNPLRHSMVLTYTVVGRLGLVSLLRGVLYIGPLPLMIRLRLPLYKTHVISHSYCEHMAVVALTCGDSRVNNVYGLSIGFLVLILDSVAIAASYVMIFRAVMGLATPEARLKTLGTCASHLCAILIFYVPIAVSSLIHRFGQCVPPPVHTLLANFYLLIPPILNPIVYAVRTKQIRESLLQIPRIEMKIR
Outline: as §1

[8] = target: T7, OR52N1 (Homo sapiens) (UniProt Q8NH53)
T7 sequence (whole entry): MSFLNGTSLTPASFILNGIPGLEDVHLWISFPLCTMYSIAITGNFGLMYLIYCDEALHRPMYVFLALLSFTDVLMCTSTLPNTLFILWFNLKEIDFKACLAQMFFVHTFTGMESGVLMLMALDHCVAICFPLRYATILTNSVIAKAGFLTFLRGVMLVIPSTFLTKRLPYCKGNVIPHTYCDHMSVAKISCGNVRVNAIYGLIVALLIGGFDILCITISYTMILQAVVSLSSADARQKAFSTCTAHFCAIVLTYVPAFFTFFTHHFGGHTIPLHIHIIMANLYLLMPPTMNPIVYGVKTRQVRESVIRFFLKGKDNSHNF
Outline: as §1

[9] = target: T8, OR52N2 (Homo sapiens) (UniProt Q8NGI0)
T8 sequence (whole entry): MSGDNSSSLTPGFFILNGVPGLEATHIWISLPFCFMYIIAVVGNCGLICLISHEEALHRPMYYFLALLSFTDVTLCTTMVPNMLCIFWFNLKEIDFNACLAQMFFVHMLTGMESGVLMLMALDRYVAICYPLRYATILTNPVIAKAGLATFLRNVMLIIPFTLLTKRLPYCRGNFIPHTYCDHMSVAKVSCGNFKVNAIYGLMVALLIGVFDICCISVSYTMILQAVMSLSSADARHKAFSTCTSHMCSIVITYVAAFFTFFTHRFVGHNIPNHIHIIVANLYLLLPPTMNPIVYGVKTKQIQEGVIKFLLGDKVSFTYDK
Outline: as §1

[10] = target: T9, OR52N4 (Homo sapiens) (UniProt Q8NGI2)
T9 sequence (whole entry): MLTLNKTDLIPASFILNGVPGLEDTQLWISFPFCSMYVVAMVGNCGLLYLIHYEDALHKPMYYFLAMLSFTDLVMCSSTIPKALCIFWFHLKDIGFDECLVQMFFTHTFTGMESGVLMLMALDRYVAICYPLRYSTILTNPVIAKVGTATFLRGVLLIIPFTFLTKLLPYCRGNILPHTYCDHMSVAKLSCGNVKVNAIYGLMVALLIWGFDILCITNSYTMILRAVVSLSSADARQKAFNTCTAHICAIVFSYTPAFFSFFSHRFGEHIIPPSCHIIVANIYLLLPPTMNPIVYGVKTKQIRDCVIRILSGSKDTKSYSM
Outline: as §1

[11] = target: T10, OR52N5 (Homo sapiens) (UniProt Q8NH56)
T10 sequence (whole entry): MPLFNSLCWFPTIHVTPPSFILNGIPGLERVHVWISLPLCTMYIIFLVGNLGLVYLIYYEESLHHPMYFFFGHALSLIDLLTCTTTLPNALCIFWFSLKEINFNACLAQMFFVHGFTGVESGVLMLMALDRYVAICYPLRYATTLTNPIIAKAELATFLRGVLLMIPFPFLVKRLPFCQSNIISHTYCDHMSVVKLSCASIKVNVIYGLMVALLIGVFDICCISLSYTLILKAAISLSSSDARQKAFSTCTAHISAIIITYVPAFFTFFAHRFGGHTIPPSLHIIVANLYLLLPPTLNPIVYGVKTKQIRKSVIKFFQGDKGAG
Outline: as §1

[12] = target: T11, OR52R1 (Homo sapiens) (UniProt Q8NGF1)
T11 sequence (whole entry): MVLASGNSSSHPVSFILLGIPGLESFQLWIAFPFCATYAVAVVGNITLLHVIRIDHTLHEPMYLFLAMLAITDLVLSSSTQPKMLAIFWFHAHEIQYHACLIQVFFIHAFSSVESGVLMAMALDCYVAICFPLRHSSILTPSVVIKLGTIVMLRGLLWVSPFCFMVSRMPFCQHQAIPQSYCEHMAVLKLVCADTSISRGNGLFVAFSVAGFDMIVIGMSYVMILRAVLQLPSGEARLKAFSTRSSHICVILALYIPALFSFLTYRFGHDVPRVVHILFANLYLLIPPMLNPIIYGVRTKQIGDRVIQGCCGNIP
Outline: as §1

[13] = target: T12, OR52W1 (Homo sapiens) (UniProt Q6IF63)
T12 sequence (whole entry): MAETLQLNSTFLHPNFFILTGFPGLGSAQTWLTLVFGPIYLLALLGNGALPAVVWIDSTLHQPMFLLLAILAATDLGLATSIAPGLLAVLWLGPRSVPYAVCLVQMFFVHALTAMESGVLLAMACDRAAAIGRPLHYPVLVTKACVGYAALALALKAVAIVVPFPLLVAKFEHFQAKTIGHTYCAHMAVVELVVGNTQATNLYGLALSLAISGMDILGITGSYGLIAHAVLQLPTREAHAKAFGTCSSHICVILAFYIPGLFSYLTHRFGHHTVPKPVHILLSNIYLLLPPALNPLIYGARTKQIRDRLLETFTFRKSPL
Outline: as §1

[14] = target: T13, OR56A1 (Homo sapiens) (UniProt Q8NGH5)
T13 sequence (whole entry): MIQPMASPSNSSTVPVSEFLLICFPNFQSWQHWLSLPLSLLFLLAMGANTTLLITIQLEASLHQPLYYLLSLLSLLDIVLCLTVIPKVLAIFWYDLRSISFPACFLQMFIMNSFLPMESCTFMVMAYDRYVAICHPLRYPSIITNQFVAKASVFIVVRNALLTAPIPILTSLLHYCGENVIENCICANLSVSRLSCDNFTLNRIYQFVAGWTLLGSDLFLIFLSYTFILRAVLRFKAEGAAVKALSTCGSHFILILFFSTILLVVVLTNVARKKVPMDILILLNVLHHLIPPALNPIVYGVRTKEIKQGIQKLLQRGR
Outline: as §1

[15] = target: T14, OR56A3 (Homo sapiens) (UniProt Q8NH54)
T14 sequence (whole entry): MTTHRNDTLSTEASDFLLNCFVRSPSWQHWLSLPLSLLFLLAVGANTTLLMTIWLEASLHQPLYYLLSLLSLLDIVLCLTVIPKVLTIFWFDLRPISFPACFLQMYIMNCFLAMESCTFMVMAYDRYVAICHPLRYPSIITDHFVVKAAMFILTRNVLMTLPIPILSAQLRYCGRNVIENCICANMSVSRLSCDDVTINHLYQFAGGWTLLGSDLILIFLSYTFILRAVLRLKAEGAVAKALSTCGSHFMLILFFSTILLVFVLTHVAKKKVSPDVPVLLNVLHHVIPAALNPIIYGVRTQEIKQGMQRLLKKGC
Outline: as §1

[16] = target: T15, OR56A4 (Homo sapiens) (UniProt Q8NGH8)
T15 sequence (whole entry): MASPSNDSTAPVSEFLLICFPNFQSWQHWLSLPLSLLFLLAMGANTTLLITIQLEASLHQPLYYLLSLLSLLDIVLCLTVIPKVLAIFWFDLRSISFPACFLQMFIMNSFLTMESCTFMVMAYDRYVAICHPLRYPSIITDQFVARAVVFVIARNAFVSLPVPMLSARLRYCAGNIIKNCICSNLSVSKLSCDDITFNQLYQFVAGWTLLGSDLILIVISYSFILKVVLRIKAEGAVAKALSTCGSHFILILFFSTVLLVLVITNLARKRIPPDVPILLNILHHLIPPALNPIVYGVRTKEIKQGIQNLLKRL
Outline: as §1

[17] = target: T16, OR56A5 (Homo sapiens) (UniProt P0C7T3)
T16 sequence (whole entry): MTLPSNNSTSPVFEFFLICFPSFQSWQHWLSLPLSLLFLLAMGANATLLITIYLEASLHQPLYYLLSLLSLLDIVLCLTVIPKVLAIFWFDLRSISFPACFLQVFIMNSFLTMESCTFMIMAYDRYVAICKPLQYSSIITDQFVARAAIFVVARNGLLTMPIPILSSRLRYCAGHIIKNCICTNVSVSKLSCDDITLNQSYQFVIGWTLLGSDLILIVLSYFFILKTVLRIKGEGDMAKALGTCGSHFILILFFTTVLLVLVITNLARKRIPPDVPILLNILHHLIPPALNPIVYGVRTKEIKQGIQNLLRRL
Outline: as §1

[18] = target: T17, OR56B1 (Homo sapiens) (UniProt Q8NGI3)
T17 sequence (whole entry): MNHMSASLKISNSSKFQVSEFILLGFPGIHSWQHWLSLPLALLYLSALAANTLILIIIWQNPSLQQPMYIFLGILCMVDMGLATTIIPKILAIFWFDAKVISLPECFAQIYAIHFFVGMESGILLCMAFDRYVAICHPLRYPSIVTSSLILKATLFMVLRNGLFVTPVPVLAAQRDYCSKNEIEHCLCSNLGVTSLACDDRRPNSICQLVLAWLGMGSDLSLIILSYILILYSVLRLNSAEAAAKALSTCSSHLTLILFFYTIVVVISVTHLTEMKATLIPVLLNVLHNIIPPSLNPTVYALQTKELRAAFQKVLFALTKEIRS
Outline: as §1

[19] = target: OR52Z1P (Homo sapiens) (UniProt P0C646)
Sequence of OR52Z1P (Homo sapiens) (P0C646 whole entry): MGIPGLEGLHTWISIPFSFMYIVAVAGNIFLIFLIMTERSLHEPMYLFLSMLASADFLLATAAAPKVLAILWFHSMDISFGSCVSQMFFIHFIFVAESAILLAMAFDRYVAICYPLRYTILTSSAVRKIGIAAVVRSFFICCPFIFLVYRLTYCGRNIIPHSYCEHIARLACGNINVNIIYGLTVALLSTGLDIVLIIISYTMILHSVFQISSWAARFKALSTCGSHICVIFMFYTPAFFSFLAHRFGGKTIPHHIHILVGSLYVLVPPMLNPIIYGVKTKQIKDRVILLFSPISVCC
Outline: as §1

Measured: odorant receptor agonist call

CCC(S)C(C)CO (configuration not stated)
inactive: [1] | [2] | [3] | [4] | [5] | [6] | [7] | [8] | [9] | [10] | [11] | [12] | [13] | [14] | [15] | [16] | [17] | [18]

CC(=O)c1c(C)c([N+](=O)[O-])c(C(C)(C)C)c([N+](=O)[O-])c1C
inactive: [1] | [2] | [3] | [4] | [5] | [6] | [7] | [8] | [9] | [10] | [11] | [12] | [13] | [19] | [14] | [15] | [16] | [17] | [18]
